Usually IC50 stands for the concentration needed to halve the response being measured.

This note sets out measurements from ChEMBL document CHEMBL1151460, “Identification and evaluation of a highly effective fusion inhibitor for human metapneumovirus” (Antimicrob Agents Chemother, 2008).

One data set concerns Human metapneumovirus. As to the kind of experiment: Antiviral activity against hMPV C-85473 infected in rhesus monkey LLC-MK2 cells after 3 days by RT-PCR. Format: functional, organism-based. The settings on record: C-85473, LLC-MK2, 72 h. Summed up:
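Twofold serial dilutions of peptide mixed with 107 TCID50 virus in infection medium (Opti-MEM with 2 µg/ml trypsin) and added to LLC-MK2 cells. After 2 h, medium replaced with fresh medium containing the same peptide dilutions. Supernatants collected on day 3 and N gene quantified by real-time RT-PCR (TaqMan). IC50 from triplicate experiments.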

The subject of a further data set is LLC-MK2. As to the kind of experiment: Cytotoxicity against rhesus monkey LLC-MK2 cells at 9 uM after 3 days by MTT assay. Format: cell-based, Macaca mulatta. The settings on record: llc-mk2, 72 h. Summed up:
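Serial peptide dilutions in hMPV infection medium applied to LLC-MK2 cells for 3 days. MTT (1 mg/ml) added for 2 h at 37°C, dye solubilized in acidic isopropanol, absorbance read at 570. Absorbance below that of control cells taken as cytotoxicity.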
(Tetrazolium assays rely on reduction of a dye to a coloured formazan, in cell work by metabolically active cells.)

For data set [1], the species on record is Mus musculus. The experiment in a line: Effect on pulmonary inflammation in BALB/c mouse lung assessed as change in perivascular inflammation after 5 days by histopathological analysis. In kind it is functional, organism-based. Summed up: (§1)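 Female BALB/c mice, 4-6 weeks old, received intranasal hMPV C-85473 (2 x 106 TCID50/ml, 70 µl) or PBS, with or without 7 µM synthetic peptide by the same route. Six lungs/group taken on day 5, fixed in 10% buffered formalin, paraffin-embedded, cut at 5 µm, stained with H&E. Each inflammation type scored on a 0-4 scale.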

The species entered for data set [2] is Mus musculus. As to the kind of experiment: Effect on pulmonary inflammation in BALB/c mouse lung assessed as change in peribronchiolar inflammation after 5 days by histopathological analysis. In kind it is functional, organism-based. In a few lines: as §1
The species named for data set [3] is Mus musculus. As to the kind of experiment: Effect on airway obstruction in hMPV infected BALB/c mouse assessed as decrease in enhanced pause treated simultaneously with viral challenge.

SMILES strings stand for the structures. Active and inactive are the calls of the source. No cut-off for these calls is given here. Where a SMILES comes first, the peptide text is derived from it.

Consider `CC[C@H](C)[C@H](NC(=O)[C@H](CCCNC(=N)N)NC(=O)[C@H](CC(N)=O)NC(=O)[C@H](CO)NC(=O)[C@H](CCC(N)=O)NC(=O)[C@H](CC(=O)O)NC(=O)[C@@H](NC(=O)[C@H](CC(C)C)NC(=O)[C@H](C)NC(=O)[C@H](CCC(N)=O)NC(=O)[C@H](CO)NC(=O)[C@H](CC(N)=O)NC(=O)[C@H](CCC(=O)O)NC(=O)[C@@H](NC(=O)[C@H](CO)NC(=O)[C@H](CCC(=O)O)NC(=O)[C@H](Cc1ccccc1)NC(=O)[C@@H](NC(=O)[C@H](CCC(N)=O)NC(=O)[C@H](CC(=O)O)NC(=O)[C@H](CC(C)C)NC(=O)[C@H](C)NC(=O)[C@@H](NC(=O)[C@H](CC(N)=O)NC(=O)[C@H](Cc1ccccc1)NC(=O)[C@H](CCC(N)=O)NC(=O)[C@H](CC(=O)O)NC(=O)[C@H](CCC(=O)O)NC(=O)[C@@H]1CCCN1)C(C)C)C(C)C)[C@@H](C)CC)C(C)C)C(=O)N[C@@H](CC(C)C)C(=O)N[C@@H](CO)C(=O)N[C@@H](CO)C(=O)N[C@@H](C)C(=O)N[C@@H](CCC(=O)O)C(=O)N[C@@H](CCCCN)C(=O)NCC(=O)N[C@@H](CC(N)=O)C(=O)N[C@H](C(=O)NCC(=O)O)[C@@H](C)O` (H-PEDQFNVALDQVFESIENSQALVDQSNRILSSAEKGNTG-OH), for which the IC50 with Human metapneumovirus turned out to be 3.31 µM. In the data set on LLC-MK2, the Activity entry is “Not Active”.
Taken in the same sequence, the figures for `CC[C@H](C)[C@H](NC(=O)[C@H](CCCNC(=N)N)NC(=O)[C@H](CC(N)=O)NC(=O)[C@H](CO)NC(=O)[C@H](CCC(N)=O)NC(=O)[C@H](CC(=O)O)NC(=O)[C@@H](NC(=O)[C@H](CC(C)C)NC(=O)[C@H](C)NC(=O)[C@H](CCC(N)=O)NC(=O)[C@H](CO)NC(=O)[C@H](CC(N)=O)NC(=O)[C@H](CCC(=O)O)NC(=O)[C@@H](NC(=O)[C@H](CO)NC(=O)[C@H](CCC(=O)O)NC(=O)[C@H](Cc1ccccc1)NC(=O)[C@@H](NC(=O)[C@H](CCC(N)=O)NC(=O)[C@H](CC(=O)O)NC(=O)[C@H](CC(C)C)NC(=O)[C@H](C)NC(=O)[C@@H](NC(=O)[C@H](CC(N)=O)NC(=O)[C@@H](N)Cc1ccccc1)C(C)C)C(C)C)[C@@H](C)CC)C(C)C)C(=O)N[C@@H](CC(C)C)C(=O)N[C@@H](CO)C(=O)N[C@@H](CO)C(=O)N[C@@H](C)C(=O)N[C@@H](CCC(=O)O)C(=O)N[C@@H](CCCCN)C(=O)NCC(=O)N[C@@H](CC(N)=O)C(=O)O` (H-FNVALDQVFESIENSQALVDQSNRILSSAEKGN-OH) were more than 9 µM and “Not Active”.
The compound `CC[C@H](C)[C@H](NC(=O)[C@H](CCCNC(=N)N)NC(=O)[C@H](CC(N)=O)NC(=O)[C@H](CO)NC(=O)[C@H](CCC(N)=O)NC(=O)[C@H](CC(=O)O)NC(=O)[C@@H](NC(=O)[C@H](CC(C)C)NC(=O)[C@H](C)NC(=O)[C@H](CCC(N)=O)NC(=O)[C@H](CO)NC(=O)[C@H](CC(N)=O)NC(=O)[C@H](CCC(=O)O)NC(=O)[C@@H](NC(=O)[C@H](CO)NC(=O)[C@H](CCC(=O)O)NC(=O)[C@H](Cc1ccccc1)NC(=O)[C@@H](NC(=O)[C@H](CCC(N)=O)NC(=O)[C@H](CC(=O)O)NC(=O)[C@H](CC(C)C)NC(=O)[C@H](C)NC(=O)[C@@H](NC(=O)[C@H](CC(N)=O)NC(=O)[C@@H](N)Cc1ccccc1)C(C)C)C(C)C)[C@@H](C)CC)C(C)C)C(=O)N[C@@H](CC(C)C)C(=O)N[C@@H](CO)C(=O)N[C@@H](CO)C(=O)N[C@@H](C)C(=O)N[C@@H](CCC(=O)O)C(=O)N[C@@H](CCCCN)C(=O)NCC(=O)N[C@@H](CC(N)=O)C(=O)N[C@H](C(=O)NCC(=O)O)[C@@H](C)O` (H-FNVALDQVFESIENSQALVDQSNRILSSAEKGNTG-OH) registered an IC50 in the data set on Human metapneumovirus of 1.52 µM. For the same compound, in the data set on LLC-MK2, the Activity entry is listed as “Not Active”.
In turn, `CC[C@H](C)[C@H](NC(=O)[C@H](CCCNC(=N)N)NC(=O)[C@H](CC(N)=O)NC(=O)[C@H](CO)NC(=O)[C@H](CCC(N)=O)NC(=O)[C@H](CC(=O)O)NC(=O)[C@@H](NC(=O)[C@H](CC(C)C)NC(=O)[C@H](C)NC(=O)[C@H](CCC(N)=O)NC(=O)[C@H](CO)NC(=O)[C@H](CC(N)=O)NC(=O)[C@H](CCC(=O)O)NC(=O)[C@@H](NC(=O)[C@H](CO)NC(=O)[C@H](CCC(=O)O)NC(=O)[C@H](Cc1ccccc1)NC(=O)[C@@H](NC(=O)[C@H](CCC(N)=O)NC(=O)[C@H](CC(=O)O)NC(=O)[C@H](CC(C)C)NC(=O)[C@H](C)NC(=O)[C@@H](NC(=O)[C@@H](N)CC(N)=O)C(C)C)C(C)C)[C@@H](C)CC)C(C)C)C(=O)N[C@@H](CC(C)C)C(=O)N[C@@H](CO)C(=O)N[C@@H](CO)C(=O)N[C@@H](C)C(=O)O` (H-NVALDQVFESIENSQALVDQSNRILSSA-OH) had an IC50 with Human metapneumovirus of more than 9 µM. For the same compound, in the data set on LLC-MK2, the Activity result was “Not Active”. Further, the result in the data set listed under Mus musculus [1], in the data set filed under Mus musculus [2] and in the data set filed under Mus musculus [3] was inactive.
Consider `CC[C@H](C)[C@H](NC(=O)[C@H](CCCNC(=N)N)NC(=O)[C@H](CC(N)=O)NC(=O)[C@H](CO)NC(=O)[C@H](CCC(N)=O)NC(=O)[C@H](CC(=O)O)NC(=O)[C@@H](NC(=O)[C@H](CC(C)C)NC(=O)[C@H](C)NC(=O)[C@H](CCC(N)=O)NC(=O)[C@H](CO)NC(=O)[C@H](CC(N)=O)NC(=O)[C@H](CCC(=O)O)NC(=O)[C@@H](NC(=O)[C@H](CO)NC(=O)[C@H](CCC(=O)O)NC(=O)[C@H](Cc1ccccc1)NC(=O)[C@@H](NC(=O)[C@H](CCC(N)=O)NC(=O)[C@H](CC(=O)O)NC(=O)[C@H](CC(C)C)NC(=O)[C@H](C)NC(=O)[C@@H](NC(=O)[C@H](CC(N)=O)NC(=O)[C@@H](N)Cc1ccccc1)C(C)C)C(C)C)[C@@H](C)CC)C(C)C)C(=O)N[C@@H](CC(C)C)C(=O)N[C@@H](CO)C(=O)N[C@@H](CO)C(=O)N[C@@H](C)C(=O)N[C@@H](CCC(=O)O)C(=O)O` (H-FNVALDQVFESIENSQALVDQSNRILSSAE-OH), for which the IC50 in the data set with Human metapneumovirus is more than 9 µM. Also, in the data set with LLC-MK2, the Activity entry is “Not Active”.
In the data set with Human metapneumovirus, `CC[C@H](C)[C@H](NC(=O)[C@H](C)NC(=O)[C@@H](NC(=O)[C@@H](NC(=O)[C@H](CCC(=O)O)NC(=O)[C@H](CO)NC(=O)[C@H](CCC(=O)O)NC(=O)[C@@H](N)CC(C)C)C(C)C)[C@@H](C)O)C(=O)N[C@@H](CCCCN)C(=O)N[C@@H](CC(N)=O)C(=O)N[C@@H](C)C(=O)N[C@@H](CC(C)C)C(=O)N[C@@H](CCCCN)C(=O)N[C@@H](CCCCN)C(=O)N[C@H](C(=O)N[C@@H](CC(N)=O)C(=O)N[C@@H](CCC(=O)O)C(=O)N[C@@H](C)C(=O)N[C@H](C(=O)N[C@@H](CO)C(=O)N[C@H](C(=O)N[C@@H](CC(C)C)C(=O)NCC(=O)N[C@@H](CC(N)=O)C(=O)NCC(=O)N[C@H](C(=O)N[C@@H](CCCNC(=N)N)C(=O)N[C@H](C(=O)N[C@@H](CC(C)C)C(=O)N[C@@H](C)C(=O)N[C@H](C(=O)N[C@@H](C)C(=O)N[C@H](C(=O)N[C@@H](CCCNC(=N)N)C(=O)N[C@@H](CCC(=O)O)C(=O)O)C(C)C)[C@@H](C)O)C(C)C)C(C)C)[C@@H](C)O)C(C)C)[C@@H](C)O` (H-LESEVTAIKNALKKTNEAVSTLGNGVRVLATAVRE-OH) yielded an IC50 of 3.24 µM. Further, the Activity result with LLC-MK2 is listed as “Not Active”.
